The values that follow come from PubChem BioAssay AID1525 (The Scripps Research Institute Molecular Screening Center, 2009).

The list shows a part of the results. Active and inactive are the calls of the source.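 How the source made its calls: active means mean activation over replicates above a set limit taken from the earlier TRPN1 channel primary screen (cut at about 19% in these data); inactive means the rest.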

This experiment has as its system TRPN1 (NOMPC) [Danio rerio]. In words: zebrafish TRPN1 channel agonists, counter-screen for TRPML3 agonist project, cell-based, HEK293 TRPN1-YFP, Fluo-8 calcium (AID 1525).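 Further: 100% = carbachol and 0% = 0.3% DMSO.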 The settings on record: Fluo-8 calcium fluorescence, at 3 µM, active compounds read high, scaled: carbachol wells 100%, DMSO wells 0%. The gist of the method:
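Assay system: Zebrafish TRPN1-YFP HEK293 cells | Dosing: One 3 µM compound dose per well | Times: Fluo-8 loading 1 h at 37 °C, then 30 min room temperature | Signal: Fluo-8 calcium, trypan red quencher, 5 s basal, 120 s post-addition | Measure: % activation from max/basal fluorescence ratio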
For orientation: Counterscreens check selectivity or assay interference.
Consider `COc1ccc(Cl)cc1N(CC(=O)N1CCCCC1)S(C)(=O)=O`, for which the activation was 2.78% (inactive). Take `COc1ccccc1N(CC(=O)N1CCCCC1)S(=O)(=O)c1ccccc1`: the activation was 1.91% (inactive). In the case of `CC1=CC(C)(C)N(C(=O)CSc2nnc(-c3ccccc3)o2)c2ccc(C)cc21` it was 0.12% (inactive).

Take `CCN(CC)S(=O)(=O)c1ccc2c3c(cccc13)C(=O)S2`: the activation was -0.76% (inactive). For `CC1(C)CCCC2=C1CC1C(=O)N(c3ccccc3)C(=O)C1C2` (stereo not drawn) the value was -0.48% (inactive); for `c1ccc2c(C[n+]3csc4ccccc43)cccc2c1`, -0.03% (inactive). As to `Cc1cccc(C)c1N1CCN(S(=O)(=O)N2CCCCC2)CC1`, the activation is 28.3% (active).

In the case of `CC1CCCC(C)N1C(=O)CN1CCN(c2nc(-c3ccc(F)cc3)cs2)CC1` (stereo not drawn), the activation was 4.68% (inactive). Regarding `COc1ccc(-c2noc(CN(C)S(=O)(=O)c3ccc(C)cc3)n2)cc1`, the activation was 5.96% (inactive).

In the case of `O=C(CC(O)(C(F)(F)F)C(F)(F)F)Nc1ccc(Cl)c(Cl)c1`, the activation is 21.3% (active). Regarding `O=S(=O)(Nc1ccccc1N1CCOCC1)c1ccc(Cl)s1`, the activation is 0.07% (inactive).

Take `CCOc1ccc(S(=O)(=O)N2CCCCCC2)c2ccccc12`: the activation was -0.72% (inactive). For the compound `COc1ccc(S(=O)(=O)N2CCCC2)c(C)c1C`, the activation was 0.75% (inactive).

As to `COc1cc(/C=C(\C#N)c2nc3c(s2)CC(C)CC3)ccc1O` (stereo not drawn), the activation is 14% (inactive). With `COc1ccc(N(CCC#N)S(=O)(=O)c2ccc(Cl)cc2)cc1`, the activation is 0.61% (inactive). For `C=C(C)Cn1c(C)cc(C)c(S(=O)(=O)c2ccccc2C)c1=O` the value was -3.19% (inactive); for `CCOC(=O)C1=C(NC(=S)NC(=O)c2ccccc2)c2ccccc2CC1(C)C`, 15.5% (inactive); for `CCN(CC)C(=O)CC1(c2ccccc2OC)CCOC(C(C)C)C1` (stereo not drawn), -1.47% (inactive).
